Data as given in ChEMBL document CHEMBL4219033, “Anticancer activity profiling of parthenolide analogs generated via P450-mediated chemoenzymatic synthesis” (2018).

Assays:
Format in all cases: functional
[1] = system: MDA-MB-231; experiment: Cytotoxicity against human MDA-MB-231 cells assessed as cell viability at 10 uM after 24 hrs by MTT assay relative to control; conditions: MDA-MB-231, 24 h, read-out: Activity
Outline: (§1)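 Adherent lines in DMEM plus 10% FBS and penicillin-streptomycin, 37 °C, 5% CO2, lifted with Accutase. Seeded at 500–10,000 cells/well and rested 15 h. Compounds from 10 mM DMSO stocks dosed at 10 µM final, 1% DMSO final, n = 5, for 24 h. Medium then swapped for 1 mg/ml MTT in phenol-red-free medium for 3 h at 37 °C. Formazan dissolved in DMSO, OD read at 550 nm. Viability normalised to 1% DMSO vehicle control.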

[2] = system: A549; experiment: Cytotoxicity against human A549 cells assessed as cell viability at 10 uM after 24 hrs by MTT assay relative to control; conditions: A549, 24 h, read-out: Activity; outline: as §1
[3] = system: SK-N-MC; experiment: Cytotoxicity against human SK-N-MC cells assessed as cell viability at 10 uM after 24 hrs by MTT assay relative to control; conditions: read-out: Activity; outline: as §1
[4] = system: JeKo-1; experiment: Cytotoxicity against human JeKo1 cells assessed as cell viability at 2 uM after 24 hrs by MTT assay relative to control; conditions: JeKo-1, 24 h, read-out: Activity
Outline: (§2)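 Suspension lines grown in α-MEM plus 10% FBS and penicillin-streptomycin, 37 °C, 5% CO2. Seeded at 30,000 cells/well in phenol-red-free α-MEM and rested 15 h. Exposed to 10 µM, or 2 µM in the lower-dose repeat, at 1% DMSO final for 24 h. 5 mg/ml MTT added directly for 3 h at 37 °C. Plates spun, formazan dissolved in DMSO, OD read at 550 nm. Viability relative to vehicle.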

[5] = system: JeKo-1; experiment: Cytotoxicity against human JeKo1 cells assessed as cell viability at 10 uM after 24 hrs by MTT assay relative to control; conditions: JeKo-1, 24 h, read-out: Activity; outline: as §2
[6] = system: Jurkat; experiment: Cytotoxicity against human Jurkat cells assessed as cell viability at 2 uM after 24 hrs by MTT assay relative to control; conditions: read-out: Activity; outline: as §2
[7] = system: Jurkat; experiment: Cytotoxicity against human Jurkat cells assessed as cell viability at 10 uM after 24 hrs by MTT assay relative to control; conditions: read-out: Activity; outline: as §2
[8] = system: PC-3; experiment: Cytotoxicity against human PC3 cells assessed as cell viability at 10 uM after 24 hrs by MTT assay relative to control; conditions: PC-3, 24 h, read-out: Activity; outline: as §1
[9] = system: SK-MEL-2; experiment: Cytotoxicity against human SK-MEL-2 cells assessed as cell viability at 10 uM after 24 hrs by MTT assay relative to control; conditions: SK-MEL-2, 24 h, read-out: Activity; outline: as §1
[10] = system: HeLa; experiment: Cytotoxicity against human HeLa cells assessed as cell viability at 10 uM after 24 hrs by MTT assay relative to control; conditions: read-out: Activity; outline: as §1
[11] = system: HCT-116; experiment: Cytotoxicity against human HCT116 cells assessed as cell viability at 10 uM after 24 hrs by MTT assay relative to control; conditions: HCT-116, 24 h, read-out: Activity; outline: as §1
[12] = system: SJSA-1; experiment: Cytotoxicity against human SJSA1 cells assessed as cell viability at 10 uM after 24 hrs by MTT assay relative to control; conditions: SJSA-1, 24 h, read-out: Activity; outline: as §1
[13] = system: HCT-116; experiment: Cytotoxicity against human HCT116 cells assessed as cell viability after 24 hrs by MTT assay; conditions: HCT-116, 24 h, read-out: LC50 (the source's name)
Outline: (§3)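 Adherent cells grown in DMEM with 10% FBS and penicillin-streptomycin, dissociated with Accutase, seeded at 500–10,000 cells/well and held 15 h before treatment. Compounds diluted from 10 mM DMSO stocks, final 1% DMSO, for 24 h at 37 °C, 5% CO2. Medium replaced with 1 mg/ml MTT for 3 h, formazan dissolved in DMSO, OD 550 nm. LC50 from dose-response curves normalized to 1% DMSO vehicle.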

[14] = system: JeKo-1; experiment: Cytotoxicity against human JeKo1 cells assessed as cell viability after 24 hrs by MTT assay; conditions: JeKo-1, 24 h, read-out: LC50 (the source's name)
Outline: (§4)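 Suspension cells grown in α-MEM with 10% FBS and penicillin-streptomycin, seeded at 30,000 cells/well in phenol red-free medium and held 15 h before treatment. Compounds diluted from 10 mM DMSO stocks, final 1% DMSO, for 24 h. MTT (5 mg/ml stock) added directly for 3 h at 37 °C, then centrifugation, DMSO solubilization, OD 550 nm. LC50 from dose-response curves normalized to vehicle.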

[15] = system: Jurkat; experiment: Cytotoxicity against human Jurkat cells assessed as cell viability after 24 hrs by MTT assay; conditions: read-out: LC50 (the source's name); outline: as §4
[16] = system: MDA-MB-231; experiment: Cytotoxicity against human MDA-MB-231 cells assessed as cell viability after 24 hrs by MTT assay; conditions: MDA-MB-231, 24 h, read-out: LC50 (the source's name); outline: as §3
[17] = system: PC-3; experiment: Cytotoxicity against human PC3 cells assessed as cell viability after 24 hrs by MTT assay; conditions: PC-3, 24 h, read-out: LC50 (the source's name); outline: as §3
[18] = system: HeLa; experiment: Cytotoxicity against human HeLa cells assessed as cell viability after 24 hrs by MTT assay; conditions: read-out: LC50 (the source's name); outline: as §3
[19] = system: SJSA-1; experiment: Cytotoxicity against human SJSA1 cells assessed as cell viability after 24 hrs by MTT assay; conditions: SJSA-1, 24 h, read-out: LC50 (the source's name); outline: as §3
[20] = system: SK-N-MC; experiment: Cytotoxicity against human SK-N-MC cells assessed as cell viability after 24 hrs by MTT assay; conditions: read-out: LC50 (the source's name); outline: as §3
[21] = system: A549; experiment: Cytotoxicity against human A549 cells assessed as cell viability after 24 hrs by MTT assay; conditions: A549, 24 h, read-out: LC50 (the source's name); outline: as §3

Row | SMILES | viability at 10 µM [1] [%] | viability at 10 µM [2] [%] | viability at 10 µM [3] [%] | viability at 2 µM [4] [%] | viability at 10 µM [5] [%] | viability at 2 µM [6] [%] | viability at 10 µM [7] [%] | viability at 10 µM [8] [%] | viability at 10 µM [9] [%] | viability at 10 µM [10] [%] | viability at 10 µM [11] [%] | viability at 10 µM [12] [%] | CC50 [13] [µM] | CC50 [17] [µM] | CC50 [18] [nM] | also measured
1 | C=C1C(=O)O[C@@H]2[C@H]3O[C@]3(C)CC/C=C(/COC(=O)Nc3ccccc3)CC[C@@H]12 | 97.1 | 60.3 | 102 | 100 | 16.6 | 89.2 | 0 | 85.3 | 80.5 | 74.2 | 45.9 | 100 | – | – | – | –
2 | C=C1C(=O)O[C@@H]2[C@H]3O[C@]3(C)CC/C=C(/C)[C@@H](OC(=O)c3cc(-c4ccc(Cl)cc4)on3)C[C@@H]12 | 84.7 | 98.4 | 70.7 | 96.9 | -2.7 | 95.7 | 0 | 71.7 | 85.8 | 63.5 | 14.2 | 92.7 | 8.3 | – | – | –
3 | C=C1C(=O)O[C@@H]2[C@H]3O[C@]3(C)CC/C=C(/COC(=O)c3coc(-c4ccc(Br)cc4)c3)CC[C@@H]12 | 91 | 74.8 | 66.1 | 100 | 7.4 | 89 | 0 | 65.9 | 78.8 | 57.6 | 11.8 | 47.7 | 11.8 | – | – | –
4 | C=C1C(=O)O[C@@H]2[C@H]3O[C@]3(C)CC/C=C(/C)[C@@H](OC(=O)Nc3cccc4ccccc34)C[C@@H]12 | 100 | 95.8 | 96.8 | 97.6 | 75.7 | 93.3 | 84 | 83.4 | 98.7 | 88.8 | 100 | 100 | – | – | – | –
5 | C=C1C(=O)O[C@@H]2[C@H]3O[C@]3(C)CC/C=C(/C)[C@@H](OC(=O)Nc3ccccc3)C[C@@H]12 | 100 | 84.5 | 91.9 | 92.2 | 2.6 | 89.8 | 2.9 | 88.4 | 69.4 | 69 | 55.3 | 96.6 | – | – | – | –
6 | C=C1C(=O)O[C@@H]2[C@H]3O[C@]3(C)CC/C=C(/C)[C@@H](OC(=O)Nc3cc(C(F)(F)F)cc(C(F)(F)F)c3)C[C@@H]12 | 16.7 | 54.3 | 18.5 | 76.4 | -1 | 68.9 | 0 | 38.7 | 57 | 20.2 | 10.8 | 68.2 | 7.9 | – | – | CC50 [14]: 3.5 µM; CC50 [15]: 2800 nM; CC50 [16]: 7.2 µM
7 | C=C1C(=O)O[C@@H]2[C@H]3O[C@]3(C)CC/C=C(/COC(=O)Nc3ccc([N+](=O)[O-])cc3)CC[C@@H]12 | 41.3 | 60 | 23.3 | 80 | -0.1 | 79 | 0 | 17.7 | 40.4 | 5.4 | 1.6 | 44.5 | 7.8 | 5.7 | 1700 | –
8 | C=C1C(=O)O[C@@H]2[C@H]3O[C@]3(C)CC/C=C(/COC(=O)c3ccc(C(F)(F)F)cc3C(F)(F)F)CC[C@@H]12 | 20.7 | 45.1 | 18.7 | 80.9 | -2.2 | 89 | 0 | 4 | 62 | 11.3 | 15.1 | 17.8 | 8.2 | 6.7 | 2900 | CC50 [19]: 7.7 µM; CC50 [20]: 5.6 µM
9 | C=C1C(=O)O[C@@H]2[C@H]3O[C@]3(C)CC/C=C(/COC(=O)c3cc(C(F)(F)F)cc(C(F)(F)F)c3)CC[C@@H]12 | 8 | 29.6 | 3.2 | 64.3 | 4.8 | 70 | 5.7 | 3.7 | 28.6 | 3.9 | 15.5 | 23.1 | 5.7 | 4.7 | 1500 | CC50 [14]: 1.7 µM; CC50 [15]: 1900 nM; CC50 [21]: 4.9 µM; CC50 [19]: 6.4 µM; CC50 [16]: 6.2 µM; CC50 [20]: 0.6 µM
10 | C=C1C(=O)O[C@@H]2[C@H]3O[C@]3(C)CC/C=C(/COC(=O)Nc3ccc(F)cc3F)CC[C@@H]12 | 88.5 | 70.6 | 95.6 | 78.3 | -2.1 | 86.2 | 0 | 89.8 | 84.5 | 89.7 | 33.2 | 100 | – | – | – | CC50 [14]: 6.7 µM
11 | C=C1C(=O)O[C@@H]2[C@H]3O[C@]3(C)CC/C=C(/C)[C@@H](OC(=O)c3ccc(C(F)(F)F)cc3C(F)(F)F)C[C@@H]12 | 19.2 | 33.7 | 11.5 | 105 | 5.7 | 83.2 | 0 | 6.4 | 61.4 | 10.7 | 20.8 | 26.5 | – | 5.3 | 2100 | CC50 [16]: 5.7 µM; CC50 [20]: 5.7 µM
12 | C=C1C(=O)O[C@@H]2[C@H]3O[C@]3(C)CC/C=C(/C)[C@@H](OC(=O)Nc3ccc(F)cc3F)C[C@@H]12 | 96.4 | 68.9 | 91.3 | 80.4 | -2.6 | 85.8 | 0 | 82.8 | 85.8 | 76.3 | 17.6 | 100 | 11.8 | – | – | –
